Data set [1] concerns 4T1 cells. Kind of data set: MTT cytotoxicity. Format: cell-based, mouse. As to conditions: increasing dosage, n = 4. The method, boiled down: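 4T1 cells, cultured in DMEM with 10% FBS and 1% pen-strep at 37 °C, 5% CO2, were seeded overnight until adherent. They were then exposed to a concentration series of test compound. Light groups received 638 nm, 29.8 mW/cm2 for 12 min. Viability was measured by standard MTT relative to untreated cells, n = 4, mean ± SD.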

For data set [2], the system named is 4T1 cells. Nature of the data set: Annexin V-FITC/PI flow cytometry. It counts as cell-based, mouse. As to conditions: upon light. A digest of the protocol:
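Mouse 4T1 cells, grown in DMEM with 10% FBS and 1% pen-strep at 37 °C, 5% CO2, were exposed to test compound at one fixed concentration for 6 h in the dark. Cells were then irradiated (638 nm, 29.8 mW/cm2, 15 min) or left unirradiated, and stained with Annexin V-FITC and PI for 15 min. Apoptotic and necrotic fractions were read by flow cytometry.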
On the technique in general: Flow cytometry measures light scatter and fluorescence of single cells or particles in a stream.

The next data set has as its system 4T1 tumor. To be noted: i.v., PT 20 mg/kg, PTI 25 mg/kg, 0.5-12 h.

As for `O=C1[C@H](Cc2ccc(O)cc2)N2C(=O)CCN(C(=O)NCc3ccccc3)[C@H]2CN1Cc1cccc2ccccc12` [ICG-001], the “Cytotoxicity (MTT), ICG-001 alone” value in the data set on 4T1 cells [1] is “could hardly retard the cell expansion”.

In the case of Palmitic-K(PpIX)-HAIYPRH [PT], the “Cells in apoptosis or necrosis state” value in the data set with 4T1 cells [2] was “less than a quarter”. Also, the “Tumor accumulation (fluorescence imaging)” value with 4T1 tumor is “weaker tumor accumulation than PTI”.

These data come from PMC11413667 (Acta Pharmaceutica Sinica. B, 2024).
